Experimental data reported in ChEMBL document CHEMBL3603756, “Synthesis and apoptotic activity of new pyrazole derivatives in cancer cell lines” (2015).
Activity calls are given as the source filed them. The rule behind the calls is not given here.

Legend:
[1] = Reduction in PRKAA2 gene expression in human Hep2 cells at 50 ug/ml incubated for 24 hrs by real-time PCR method; format: functional, cell-based; settings: HEp-2
How it was run: (§1)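 HEp-2 cells were treated 24 h at 10 or 50 µg/mL. Total RNA was extracted with Trizol, and 2 µg was reverse-transcribed. 50 ng cDNA went into TaqMan real-time PCR with beta-actin as endogenous control. Relative expression was calculated by the ∆∆CT method. Each experiment was run three times.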

[2] = tested on: HEp-2; test: Induction of cell cycle arrest in human Hep2 cells assessed accumulation at S phase at 10 ug/ml incubated for 24 hrs by propidium iodide staining based flow cytometry (reference value: 21.06%); format: functional
[3] = Reduction in PRKAA2 gene expression in human Hep2 cells at 10 ug/ml incubated for 24 hrs by real-time PCR method; format: functional, cell-based; settings: HEp-2; how it was run: as §1
[4] = tested on: HEp-2; test: Induction of cell cycle arrest in human Hep2 cells assessed accumulation at G2/M phase at 50 ug/ml incubated for 24 hrs by propidium iodide staining based flow cytometry (reference value: 7.82%); format: functional
[5] = Reduction in PRKAA1 gene expression in human Hep2 cells at 10 ug/ml incubated for 24 hrs by real-time PCR method; format: functional, cell-based; settings: HEp-2; how it was run: as §1
[6] = tested on: THP-1; test: Cytotoxicity against human THP1 cells assessed as cell viability at 50 ug/ml incubated for 24 hrs by MTS assay; format: functional; settings: THP-1, 24 h, read-out: Activity
How it was run: (§2)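 Cells were held at 37 °C, 5% CO2 in humid air. HEp-2 (5 x 10³/well) and HCT-8 (7 x 10³/well) grew in DMEM + 10% heat-inactivated FBS and got compound (binary dilutions) 24 h after seeding. THP-1 (5 x 10³ cells, RPMI-1640 + 10% FBS) were added directly to the dilutions. Exposure lasted 24 h. MTS (CellTiter 96 AQueous One) read-out was absorbance at 490 nm.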

[7] = tested on: HEp-2; test: Induction of cell cycle arrest in human Hep2 cells assessed accumulation at G2/M phase at 10 ug/ml incubated for 24 hrs by propidium iodide staining based flow cytometry (reference value: 7.82%); format: functional
[8] = Reduction in PRKAA1 gene expression in human Hep2 cells at 50 ug/ml incubated for 24 hrs by real-time PCR method; format: functional, cell-based; settings: HEp-2; how it was run: as §1
[9] = tested on: HCT-8; test: Induction of apoptosis in human HCT8 cells assessed early apoptosis level at 50 ug/ml incubated for 24 hrs by annexin V-FITC and propidium iodide staining based flow cytometry (reference value: 0.75%); format: functional
[10] = tested on: HEp-2; test: Induction of cell cycle arrest in human Hep2 cells assessed accumulation at S phase at 50 ug/ml incubated for 24 hrs by propidium iodide staining based flow cytometry (reference value: 21.06%); format: functional
[11] = Cytotoxicity against human HCT8 cells assessed as cell viability at 50 ug/ml incubated for 24 hrs by MTS assay; format: functional; settings: HCT-8, 24 h, read-out: Activity; how it was run: as §2
[12] = Cytotoxicity against human Hep2 cells assessed as cell viability at 25 ug/ml incubated for 24 hrs by MTS assay; format: functional; settings: HEp-2, 24 h, read-out: Activity; how it was run: as §2
[13] = Cytotoxicity against human Hep2 cells assessed as cell viability at 12.5 ug/ml incubated for 24 hrs by MTS assay; format: functional; settings: HEp-2, 24 h, read-out: Activity; how it was run: as §2
[14] = tested on: HCT-8; test: Induction of apoptosis in human HCT8 cells assessed late apoptosis level at 50 ug/ml incubated for 24 hrs by annexin V-FITC and propidium iodide staining based flow cytometry (reference value: 4.8%); format: functional
[15] = Cytotoxicity against human HCT8 cells assessed as cell viability at 25 ug/ml incubated for 24 hrs by MTS assay; format: functional; settings: HCT-8, 24 h, read-out: Activity; how it was run: as §2
[16] = Cytotoxicity against human Hep2 cells assessed as cell viability at 50 ug/ml incubated for 24 hrs by MTS assay; format: functional; settings: HEp-2, 24 h, read-out: Activity; how it was run: as §2
[17] = tested on: HEp-2; test: Induction of cell cycle arrest in human Hep2 cells assessed accumulation at G0/G1 phase at 10 ug/ml incubated for 24 hrs by propidium iodide staining based flow cytometry (reference value: 74.51%); format: functional
[18] = tested on: HEp-2; test: Induction of cell cycle arrest in human Hep2 cells assessed accumulation at G2/M phase incubated for 24 hrs by propidium iodide staining based flow cytometry; format: functional
[19] = tested on: THP-1; test: Cytotoxicity against human THP1 cells assessed as cell viability at 25 ug/ml incubated for 24 hrs by MTS assay; format: functional; settings: THP-1, 24 h, read-out: Activity; how it was run: as §2
[20] = Cytotoxicity against human HCT8 cells assessed as cell viability at 12.5 ug/ml incubated for 24 hrs by MTS assay; format: functional; settings: HCT-8, 24 h, read-out: Activity; how it was run: as §2
[21] = tested on: HCT-8; test: Induction of apoptosis in human HCT8 cells assessed viable cells level at 50 ug/ml incubated for 24 hrs by annexin V-FITC and propidium iodide staining based flow cytometry (reference value: 93.3%); format: functional
[22] = tested on: HCT-8; test: Induction of apoptosis in human HCT8 cells assessed necrosis level at 50 ug/ml incubated for 24 hrs by annexin V-FITC and propidium iodide staining based flow cytometry (reference value: 1.12%); format: functional
[23] = tested on: THP-1; test: Cytotoxicity against human THP1 cells assessed as cell viability at 12.5 ug/ml incubated for 24 hrs by MTS assay; format: functional; settings: THP-1, 24 h, read-out: Activity; how it was run: as §2
[24] = tested on: HEp-2; test: Induction of cell cycle arrest in human Hep2 cells assessed accumulation at G0/G1 phase at 50 ug/ml incubated for 24 hrs by propidium iodide staining based flow cytometry (reference value: 74.51%); format: functional
[25] = tested on: HEp-2; test: Reduction in survivin protein levels in human Hep2 cells at 50 ug/ml incubated for 24 hrs by protein array method; format: functional, cell-based
[26] = tested on: HEp-2; test: Increase in FADD protein expression in human Hep2 cells at 50 ug/ml incubated for 24 hrs by protein array method; format: functional, cell-based
[27] = tested on: HEp-2; test: Induction of apoptosis in human Hep2 cells assessed as increase in p53 S15/S46/S392 phosphorylation level at 50 ug/ml incubated for 24 hrs by protein array method; format: functional, cell-based
[28] = tested on: HEp-2; test: Increase in TRAIL-R1 protein expression in human Hep2 cells at 50 ug/ml incubated for 24 hrs by protein array method; format: functional, cell-based
[29] = tested on: HEp-2; test: Increase in cleaved-caspase-3 levels in human Hep2 cells at 50 ug/ml incubated for 24 hrs by protein array method; format: functional, cell-based
[30] = tested on: HEp-2; test: Increase in Fas/TNFRSF6 protein expression in human Hep2 cells at 50 ug/ml incubated for 24 hrs by protein array method; format: functional, cell-based
[31] = tested on: HEp-2; test: Reduction in c-IAP1 levels in human Hep2 cells at 50 ug/ml incubated for 24 hrs by protein array method; format: functional, cell-based
[32] = tested on: HEp-2; test: Increase in caspase-8 levels in human Hep2 cells at 50 ug/ml incubated for 24 hrs by protein array method; format: functional, cell-based
[33] = tested on: HEp-2; test: Increase in TRAIL-R2 protein expression in human Hep2 cells at 50 ug/ml incubated for 24 hrs by protein array method; format: functional, cell-based
[34] = tested on: HEp-2; test: Reduction in c-IAP2 levels in human Hep2 cells at 50 ug/ml incubated for 24 hrs by protein array method; format: functional, cell-based
[35] = tested on: HEp-2; test: Reduction in XIAP levels in human Hep2 cells at 50 ug/ml incubated for 24 hrs by protein array method; format: functional, cell-based
[36] = tested on: HEp-2; test: Reduction in HSP70 protein levels in human Hep2 cells at 50 ug/ml incubated for 24 hrs by protein array method; format: functional, cell-based
[37] = tested on: HEp-2; test: Reduction in HSP27 protein levels in human Hep2 cells at 50 ug/ml incubated for 24 hrs by protein array method; format: functional, cell-based
[38] = tested on: HEp-2; test: Reduction in pro-caspase-3 levels in human Hep2 cells at 50 ug/ml incubated for 24 hrs by protein array method; format: functional, cell-based
[39] = tested on: HEp-2; test: Reduction in livin protein levels in human Hep2 cells at 50 ug/ml incubated for 24 hrs by protein array method; format: functional, cell-based

| Structure (SMILES) | Activity [1] | Activity [2] [%] | Activity [3] | Activity [4] [%] | Activity [5] | viability at 50 µg/mL [6] [%] | Activity [7] [%] | Activity [8] | Activity [9] [%] | Activity [10] [%] | viability at 50 µg/mL [11] [%] | viability at 25 µg/mL [12] [%] | viability at 12.5 µg/mL [13] [%] | Activity [14] [%] | viability at 25 µg/mL [15] [%] | viability at 50 µg/mL [16] [%] | Activity [17] [%] | Activity [18] | viability at 25 µg/mL [19] [%] | viability at 12.5 µg/mL [20] [%] | other results |
| --- | --- | --- | --- | --- | --- | --- | --- | --- | --- | --- | --- | --- | --- | --- | --- | --- | --- | --- | --- | --- | --- |
| Cn1cc(C(=O)NC(=S)Nc2ccc(Br)cc2)cn1 | Active | 16.97 | Active | 18.75 | Active | 37 | 9.91 | Active | 2.78 | 22.6 | 91.7 | 100 | 100 | 3.83 | 100 | 90 | 75.28 | Dose-dependent effect | 72.9 | 100 | Activity [21]: 91.7%; Activity [22]: 1.73%; viability at 12.5 µg/mL [23]: 100%; Activity [24]: 67.63% |
| Cc1cs/c(=N\C(=O)c2cnn(C)c2)n1-c1ccc(I)cc1 | Active | 23.56 | Active | 25.92 | Active | 37.2 | 9.07 | Active | 2.91 | 27.45 | 91.8 | 100 | 100 | 3.89 | 100 | 90 | 66.94 | Dose-dependent effect | 86.9 | 100 | Activity [25]: Active; Activity [26]: Active; Activity [27]: Active; Activity [28]: Active; Activity [29]: Active; Activity [30]: Active; Activity [31]: Active; Activity [32]: Active; Activity [33]: Active; Activity [34]: Active; Activity [35]: Active; Activity [36]: Active; Activity [37]: Active; Activity [38]: Active; Activity [39]: Active; Activity [21]: 91.8%; Activity [22]: 1.41%; viability at 12.5 µg/mL [23]: 99%; Activity [24]: 50.7% |
| Cn1cc(C(=O)/N=C2\SCC(C)(O)N2c2ccc(Br)cc2)cn1 (configuration not stated) | Active | 19.2 | Active | 39.46 | Active | 33.9 | 19.88 | Active | 6.22 | 28.71 | 85.7 | 92 | 100 | 6.76 | 95 | 91 | 62.35 | Dose-dependent effect | 67.4 | 98 | Activity [21]: 85.7%; Activity [22]: 1.34%; viability at 12.5 µg/mL [23]: 95%; Activity [24]: 37.33% |
